Data on 18 compounds can be found in ChEMBL document CHEMBL1177871, “Synthesis and antitumor activity of novel 2',3'-diethanethio-2',3',5'-trideoxy-5'-triazolonucleoside analogues” (Eur J Med Chem, 2010).

Format in all cases: functional, cell-based
In one experiment the test system is HeLa. In words: Cytotoxicity against human HeLa cells after 72 hrs by MTT assay. The method in brief:
(§1)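 Incubation was 72 h at 37 °C in 95% air/5% CO₂. MTT was then added for 4 h and absorbance read at 490 nm. EC₅₀ is the concentration giving 50% growth inhibition versus untreated control; 5-fluorouridine served as reference.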
(Formazan colour is commonly taken as a measure of viable cells.)

The test system of a further experiment is HepG2. Kind of experiment: Cytotoxicity against human HepG2 cells after 72 hrs by MTT assay. As to conditions: HepG2, 72 h. The method in brief:
as §1

The subject of the next experiment is A549. Kind of experiment: Cytotoxicity against human A549 cells after 72 hrs by MTT assay. To be noted: A549, 72 h. In short, it runs like this:
as §1

A short description of experiment [1]: Cytotoxicity against human LAC cells after 72 hrs by MTT assay. In short, it runs like this:
as §1

Structures are written as SMILES.

Take `CCS[C@@H]1[C@H](SCC)[C@@H](Cn2cc(-c3ccc(OC)cc3)nn2)O[C@H]1n1cc(C)c(=O)[nH]c1=O`: the EC50 amounted to 66 µM in the experiment with HeLa, 22.8 µM in the experiment on HepG2, 38.8 µM in the experiment on A549 and 25.9 µM in experiment [1].

In the case of `O=c1[nH]cc(F)c(=O)[nH]1` [FLUOROURACIL], the EC50 worked out at 79.8 µM with HeLa, 52.4 µM with HepG2, 100 µM with A549 and 43.7 µM in experiment [1].

Consider `CCS[C@@H]1[C@H](SCC)[C@@H](Cn2cc(-c3ccccc3C(F)(F)F)nn2)O[C@H]1n1ccc(=O)[nH]c1=O`, for which the concentration for a half-maximal effect (EC50) was found to be 32.8 µM with HeLa, 30.3 µM with HepG2, 19.4 µM in the experiment on A549 and 81.1 µM in experiment [1].

`CCOC(=O)c1cn(C[C@H]2O[C@@H](n3cc(C)c(=O)[nH]c3=O)[C@H](SCC)[C@@H]2SCC)nn1`: the EC50 (in the experiment on HeLa; in the experiment with HepG2; in the experiment with A549; in experiment [1]) was at least 100 µM in each case.

On to `CCS[C@@H]1[C@H](SCC)[C@@H](Cn2cc(-c3ccc(C)cc3)nn2)O[C@H]1n1ccc(=O)[nH]c1=O`, for which the EC50 is 46.7 µM in the experiment with HeLa, 19.9 µM in the experiment with HepG2, 6.78 µM in the experiment with A549 and at least 100 µM in experiment [1].

As for `CCS[C@@H]1[C@H](SCC)[C@@H](Cn2cc(-c3cccc(C)c3)nn2)O[C@H]1n1ccc(=O)[nH]c1=O`, the EC50 with HeLa was determined as 18.8 µM; with HepG2, 18.3 µM; in the experiment on A549, 12.2 µM; in experiment [1], 99 µM.

`CCS[C@@H]1[C@H](SCC)[C@@H](Cn2cc(-c3cccs3)nn2)O[C@H]1n1ccc(=O)[nH]c1=O`: the EC50 with HeLa was at least 100 µM; with HepG2, 91.8 µM; in the experiment on A549 it was at least 100 µM; in experiment [1], 86.5 µM.

`CCS[C@@H]1[C@H](SCC)[C@@H](Cn2cc(-c3ccccc3)nn2)O[C@H]1n1cc(C)c(=O)[nH]c1=O`: the EC50 with HeLa is 1.89 µM; in the experiment with HepG2 it was 65 µM; with A549, 31.7 µM.

As for `CCS[C@@H]1[C@H](SCC)[C@@H](Cn2cc(-c3ccc(F)cc3)nn2)O[C@H]1n1cc(C)c(=O)[nH]c1=O`, the EC50 was 39.5 µM in the experiment on HeLa, 22.7 µM in the experiment on HepG2, at least 100 µM in the experiment with A549 and at least 100 µM in experiment [1].

On to `CCS[C@@H]1[C@H](SCC)[C@@H](Cn2cc(-c3ccccc3)nn2)O[C@H]1n1ccc(N)nc1=O`, for which the figures for the EC50 in the experiment with HeLa, in the experiment on HepG2 and with A549 were 33.5 µM, 57.1 µM and 64 µM, respectively.

Consider `CCS[C@@H]1[C@H](SCC)[C@@H](Cn2cc(-c3ccc(F)cc3)nn2)O[C@H]1n1ccc(=O)[nH]c1=O`, for which the concentration giving a half-maximal response (EC50) in the experiment on HeLa is 37.4 µM; in the experiment with HepG2, 22.6 µM; with A549, 22.9 µM; in experiment [1], 72.4 µM.

In the case of `CCS[C@@H]1[C@H](SCC)[C@@H](Cn2cc(-c3cccs3)nn2)O[C@H]1n1cc(C)c(=O)[nH]c1=O`, the concentration for a half-maximal effect (EC50) in the experiment on HeLa was 54.9 µM; in the experiment with HepG2 it was at least 100 µM; in the experiment on A549, 37.3 µM; in experiment [1], at least 100 µM.

`CCOC(=O)c1cn(C[C@H]2O[C@@H](n3ccc(=O)[nH]c3=O)[C@H](SCC)[C@@H]2SCC)nn1`: the concentration giving a half-maximal response (EC50) (with HeLa; in the experiment with HepG2; with A549; in experiment [1]) was at least 100 µM throughout.

With `CCS[C@@H]1[C@H](SCC)[C@@H](Cn2cc(-c3ccc(OC)cc3)nn2)O[C@H]1n1ccc(=O)[nH]c1=O`, the EC50 worked out at 27.7 µM with HeLa, 16.2 µM with HepG2, 16.8 µM in the experiment with A549 and 24.3 µM in experiment [1].

`CCS[C@@H]1[C@H](SCC)[C@@H](Cn2cc(-c3ccccc3)nn2)O[C@H]1n1ccc(=O)[nH]c1=O`: the EC50 in the experiment with HeLa was 6.59 µM; with HepG2 it was 8.38 µM; in the experiment on A549, 3.04 µM.

With `CCS[C@@H]1[C@H](SCC)[C@@H](Cn2cc(COC(C)=O)nn2)O[C@H]1n1ccc(=O)[nH]c1=O`, the EC50 (with HeLa; in the experiment on HepG2; in the experiment on A549; in experiment [1]) was at least 100 µM each time.

Take `CCS[C@@H]1[C@H](SCC)[C@@H](Cn2cc(-c3ccccc3C(F)(F)F)nn2)O[C@H]1n1cc(C)c(=O)[nH]c1=O`: the EC50 in the experiment on HeLa was found to be 54.3 µM; in the experiment on HepG2, 22.1 µM; in the experiment on A549 it was 7.23 µM; in experiment [1], 50.6 µM.

As for `CCS[C@@H]1[C@H](SCC)[C@@H](Cn2cc(-c3ccc(C)cc3)nn2)O[C@H]1n1cc(C)c(=O)[nH]c1=O`, the EC50 was 77.5 µM in the experiment with HeLa, 21.6 µM in the experiment with HepG2, 12.3 µM with A549 and at least 100 µM in experiment [1].

What is called EC50 is the concentration that produces a half-maximal response. Lower therefore signals a more potent agent.
